# Assay outcomes as filed in PubChem BioAssay.
# PAD4 FP inh: blocks human protein arginine deiminase 4; inhibition, % at 6.36 µM; recombinant PAD4, RCA probe fluorescence polarization; actives 0.41% (n = 330,000); Q9UM07;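 active = percent inhibition above a cutoff equal to the mean of all tested compounds plus 3 SD, cut at about 15% in these data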;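 also: 0% = PAD4 with RCA probe and DMSO and 100% = probe without PAD4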
# RBBP9 inhibitor: blocks human serine hydrolase RBBP9. O75884. AID 1515. inhibition, % at 7.94 µM. actives 0.2% (n = 220,000). recombinant RBBP9, FP-Rh probe fluorescence polarization;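 active = inhibition above the campaign mean of all tested compounds plus 3 SD, cut at about 14% in these data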;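 also: plate controls were DMSO wells with RBBP9 for no effect and wells lacking RBBP9 protein for full effect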
# Target sequence (O75884 whole entry, looked up): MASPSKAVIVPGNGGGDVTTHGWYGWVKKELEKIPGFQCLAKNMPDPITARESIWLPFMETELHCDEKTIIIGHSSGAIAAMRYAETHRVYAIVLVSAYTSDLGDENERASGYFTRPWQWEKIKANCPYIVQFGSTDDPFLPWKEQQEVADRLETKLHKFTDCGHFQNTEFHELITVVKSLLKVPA
#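 Test system – recombinant human RBBP9 · Input – RBBP9 2.5 µM in dispensing solution, pre-mixing · Medium – Tris buffer pH 8.0, NaCl, Pluronic · Schedule – preincubation 30 min plus labeling 45 min at 25 °C · Measured by – fluorescence polarization · Measure – % inhibition · Controls – DMSO and no-protein wells · Replicates – one well per compound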
# SIAE primary: inhibitors of human sialic acid acetylesterase SIAE | AID 1053197 | SIAE FP-Rh probe binding, fluorescence polarization | inhibition, % at 9.66 µM | actives 0.69% (n = 370,000);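 active = inhibition above a cutoff: mean of compounds within the control limits plus 3 SD of those, cut at about 17% in these data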;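 also: 0% = plate median of compound wells and 100% = probe without SIAE protein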
# GSTO1 inh: counter-screen for RBBP9 inhibitors: inhibitors of human GSTO1; AID 1974; actives 1.1% (n = 300,000); inhibition, % at 5.96 µM; P78417; recombinant GSTO1, activity-based probe fluorescence polarization;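 active = inhibition above the campaign mean inhibition plus 3 SD, cut at about 35% in these data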;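 also: 0% = GSTO1-1 with DMSO and 100% = wells lacking GSTO1-1 enzyme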
# PRMT1 inh: inhibitors of human PRMT1 | Q99873 | AID 652257 | inhibition, % at 2.79 µM | actives 1.3% (n = 370,000) | recombinant PRMT1, activity-based probe fluorescence polarization;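 active = inhibition above about 21% made by adding two undisclosed values, limit read from the data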
# Target sequence (Q99873 whole entry, looked up): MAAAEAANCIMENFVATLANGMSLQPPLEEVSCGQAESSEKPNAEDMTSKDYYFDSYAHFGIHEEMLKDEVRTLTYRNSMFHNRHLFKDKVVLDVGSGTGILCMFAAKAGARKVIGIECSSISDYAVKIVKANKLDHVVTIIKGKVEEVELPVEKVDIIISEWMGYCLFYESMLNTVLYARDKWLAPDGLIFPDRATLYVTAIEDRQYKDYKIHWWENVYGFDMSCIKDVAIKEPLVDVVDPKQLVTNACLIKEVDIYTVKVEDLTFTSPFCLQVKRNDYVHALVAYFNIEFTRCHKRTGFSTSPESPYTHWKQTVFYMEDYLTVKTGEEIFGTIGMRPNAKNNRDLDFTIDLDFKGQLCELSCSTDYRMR
# SIAE confirm: human SIAE inhibition, confirmation; AID 1117263; actives 13% (n = 2,300); SIAE FP-Rh activity-based probe, fluorescence polarization; inhibition, % at 9.66 µM; shares compounds with SIAE primary;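 active = mean inhibition of the replicates above the hit cutoff set in the primary screen, cut at about 17% in these data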;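 also: 0% = SIAE with DMSO and probe and 100% = probe without SIAE; inhibitors lower polarization as more probe stays unbound to SIAE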
# * marks the source's active call; other numbers are inactive results; x = no result given. Compounds with a hit are over-represented: about 2.7% of the library has one in this group of screens.
SMILES,PAD4 FP inh,RBBP9 inhibitor,SIAE primary,GSTO1 inh,PRMT1 inh,SIAE confirm
O=C(COc1ccccc1)Nc1ccc(Cl)c(-c2nc3ncccc3o2)c1,-1,-7,-4,1,1,x
c1cc2c3c(cccc3c1)NC1(CCCCC1)N2,-13,5,30*,16,-1,9
CCOC(=O)CCc1cnccc1-c1cccc(OC)c1O,2,x,-2,5,5,x
CCOc1ccc(-n2cc(C(=O)NCCOC)c3cc(OC)c(OC)cc3c2=O)cc1,-3,x,22*,-1,0,-5
O=c1c2ccccc2ncn1-c1ccc(Cl)cc1,6,-7,-2,10,1,x
COc1ccc(N2C(=S)N(C(=O)c3ccccc3)C(=Nc3ccccc3)C2=Nc2ccccc2)cc1,2,-7,11,1,-2,x
O=C(NNC(=O)c1ccncc1)c1ccccc1,1,x,1,5,0,x
Cc1sc(N/N=C/c2ccco2)nc1-c1ccccc1,3,-7,3,4,5,x
COCCn1c(N)c(C#N)c2nc3ccccc3nc21,-6,-5,19*,27,3,6
CC(C#N)(NC(=O)CN1CCN(S(=O)(=O)c2ccccc2C#N)CC1)C1CC1 (stereo not drawn),-2,x,20*,x,-2,-1
C/C(=N\N=c1/sc2ccccc2n1C)c1ccccn1,-5,13,-2,4,1,x
CCc1ccc(CN2CCC(C(=O)Nc3ccc(-n4nc(C)cc4C)cc3)CC2)o1,0,x,3,12,-3,x
CCC(C)NC(=O)Cn1cccc1C(=O)c1ccccc1 (stereo not drawn),-2,5,1,6,2,x
CN(Cc1cnccn1)C(=O)CC1C(=O)NCCN1Cc1cccc(Oc2ccccc2)c1 (stereo not drawn),-1,-4,4,7,-1,x
NNc1nc2ccc(Cl)cc2s1,3,-1,23*,0,-2,1
Cc1ccc(-c2nc(Nc3ccc(N4CCOCC4)cc3)c3ccccc3n2)cc1,1,11,21*,-1,-2,14
O=C(CSc1nc2ccc(NC(=O)CSc3nnnn3-c3ccccc3)cc2s1)Nc1ccccc1,-25,-9,-55,-25,0,x
CCN(CC)C(=O)CCSc1nnc(-c2ccco2)o1,0,0,14,4,-2,x
CCc1nc(C)cn1S(=O)(=O)c1cc(C)c(OC)c(C)c1C,2,-5,37*,-3,1,-2
Cc1cccc(NC(=S)NNC(=O)COc2ccc(Cl)cc2Cl)c1,1,-6,4,8,17,x
COc1ccccc1NC(=O)CSc1nnc(-c2ccco2)o1,0,-5,3,3,2,x
CCOC(=O)c1ccc(NC(=S)P(=O)(c2ccccc2)c2ccccc2)cc1,x,x,1,x,-1,x
Cc1ccc(NC(=O)c2ccc(S(=O)(=O)N(C)c3ccccc3)cc2)cc1S(=O)(=O)N1CCOCC1,x,x,18*,x,3,11
Clc1cccc(Cl)c1Cn1cc(Br)cn1,0,8,-3,1,-2,x
COc1cccc(NC(=O)c2cc(-c3ccc(C)o3)nc3ccccc23)c1,-3,x,-12,-5,10,x
SMILES,PAD4 FP inh,RBBP9 inhibitor,SIAE primary,GSTO1 inh,PRMT1 inh,SIAE confirm
c1ccc(-c2nc3ccccc3[nH]2)nc1,1,-2,-8,2,0,x
Cc1ccc(F)cc1C(=O)N1CCCC(c2nc(-c3cccs3)no2)C1 (stereo not drawn),x,x,6,x,-3,x
CN(C)S(=O)(=O)c1cccc(C(=O)NC2CCSc3ccccc32)c1 (stereo not drawn),4,x,25*,-3,-2,-4
COc1ccc2oc(=O)c(-c3csc(Nc4cccc(O)c4)n3)cc2c1,-5,1,39*,-22,-1,-5
CCCNC(=O)Cn1cnc2sc(C(=O)Nc3cc(OC)c(OC)c(OC)c3)c(C)c2c1=O,1,-3,x,6,x,x
Fc1ccc2nc(Nc3nc4cc5c(cc4s3)OCCO5)sc2c1,-4,-14,32*,8,-1,6
COc1cc(OC)cc(C(=O)Oc2ccc(/C=N/Nc3nc4ccccc4s3)cc2OC)c1,-3,-7,19*,0,3,17*
CCc1ccccc1NC(=O)CN(C)C(=O)CSc1nn(-c2ccc(F)cc2)c(=S)s1,-3,-2,18*,2,-1,0
c1ccc(-c2c[nH]c3[n+]2CCCCC3)cc1,8,-10,19*,0,-1,-1
O=C(N/N=C/c1sc2ccccc2c1O)c1ccccc1,3,-8,x,17,x,x
COc1cc2[nH]c3c(N4CCN(c5ccc(Cl)cc5)CC4)ncnc3c2cc1OC,-3,-6,30*,2,-3,25*
CCOCCCNCC(=O)N1CCN(S(=O)(=O)c2ccc(C)cc2)CC1,2,-11,17*,4,-2,-1
Cc1cc2nc(-c3ccc(SCC(=O)NC(C)C)nc3)[nH]c2cc1C,0,3,x,-5,x,x
CC(C)NC(=O)N(C)C[C@@H]1Oc2ncc(-c3cccc(C#N)c3)cc2C(=O)N([C@H](C)CO)C[C@@H]1C,x,x,5,x,-3,x
O=C(/C=C/c1ccco1)NC(=S)Nc1cccc([N+](=O)[O-])c1,1,-9,23*,19,20,-16
O=C(COC(=O)c1ccc(CSc2ccc(Cl)cc2)cc1)Nc1ccccc1,-3,-5,20*,2,-2,-4
C/C(CC(=O)N1CCCC1)=N\NC(=O)c1cc2ccccc2cc1O,-12,0,17*,3,2,-1
O=[N+]([O-])c1ccc(/C=N/N=C/c2ccc([N+](=O)[O-])o2)o1,x,-6,6,x,-2,x
c1coc(C2=Nc3cccc4cccc(c34)N2)c1,-2,-4,23*,19,5,8
Oc1ccc(Nc2ccc3ccccc3c2)cc1,x,x,20*,x,17,15
O=C(/C=C/c1ccccc1)N1CCOCC1,3,x,1,5,-1,x
C=C[C@]1(C)C=C2CC[C@H]3[C@@](C)(CCC[C@@]3(C)C(=O)O)[C@@H]2CC1,3,x,x,x,x,x
S=c1[nH]ncn1/N=C/c1ccccn1,-3,-1,17*,1,-1,-2
CC(C)(C)OC(=O)N1CCN(C(=O)Nc2ccc3c(c2)OCCO3)CC1,-1,-12,18*,12,-3,1
O=C(O)CSc1c(-c2ccccc2)c2cc(Cl)ccc2[nH]c1=O,-1,-5,0,4,2,x
COc1ccc(CN2CCCC(CO)(Cc3ccc(F)cc3)C2)cc1C (stereo not drawn),1,x,1,3,-2,x
